Experimental data: ChEMBL document CHEMBL2406952, “Identification of vitamin d3-based hedgehog pathway inhibitors that incorporate an aromatic a-ring isostere” (ACS Med Chem Lett, 2013)
The source made the active and inactive calls. The calls are words filed in the database; no cut-off is given here.

Columns and labels:
[1] = target: T1, Vitamin D3 receptor (Mus musculus) (UniProt P48281); assay: Activation of VDR in mouse C3H10T1/2 cells assessed as upregulation of Cyp24A1 mRNA expression at 5 uM after 24 hrs by RT-PCR analysis relative to DMSO-treated control; format: cell-based; conditions: C3H 10T1/2
T1 sequence (whole entry): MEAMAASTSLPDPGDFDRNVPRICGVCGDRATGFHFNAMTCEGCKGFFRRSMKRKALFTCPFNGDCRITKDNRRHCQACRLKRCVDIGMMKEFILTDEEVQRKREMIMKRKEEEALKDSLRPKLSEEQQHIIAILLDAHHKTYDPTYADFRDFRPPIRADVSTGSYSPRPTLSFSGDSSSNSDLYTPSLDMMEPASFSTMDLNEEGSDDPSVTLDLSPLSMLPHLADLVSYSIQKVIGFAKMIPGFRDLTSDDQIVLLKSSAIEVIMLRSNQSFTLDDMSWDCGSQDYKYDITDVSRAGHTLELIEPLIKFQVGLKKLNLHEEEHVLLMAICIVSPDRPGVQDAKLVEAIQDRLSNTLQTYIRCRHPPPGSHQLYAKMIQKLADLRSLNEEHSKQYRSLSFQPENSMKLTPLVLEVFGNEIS
Method in brief: (§1)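 Cyp24A1 mRNA normalized to ActinB and expressed relative to DMSO vehicle (set to 1.0). Cells treated for 24 h at 5 μM (some agents at 1 μM).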

[2] = target: T2, Vitamin D3 receptor (Homo sapiens) (UniProt P11473); assay: Binding affinity to human VDR by fluorescence polarization assay
T2 sequence (whole entry): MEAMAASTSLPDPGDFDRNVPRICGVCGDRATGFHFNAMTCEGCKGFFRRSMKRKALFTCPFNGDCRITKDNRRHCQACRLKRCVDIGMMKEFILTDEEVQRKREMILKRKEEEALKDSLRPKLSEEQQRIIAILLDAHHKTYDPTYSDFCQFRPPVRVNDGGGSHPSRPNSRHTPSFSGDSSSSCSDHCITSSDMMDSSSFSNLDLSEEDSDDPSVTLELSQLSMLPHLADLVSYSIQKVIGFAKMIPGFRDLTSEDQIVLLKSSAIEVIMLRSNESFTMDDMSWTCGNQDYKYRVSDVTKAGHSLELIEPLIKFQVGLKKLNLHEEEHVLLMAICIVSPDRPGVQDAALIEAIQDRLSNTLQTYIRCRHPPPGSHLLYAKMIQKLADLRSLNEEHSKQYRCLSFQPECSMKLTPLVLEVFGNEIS
Method in brief: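 Fluorescence polarization competition kit with full-length human VDR and a tight-binding fluorescent VDR ligand, run per manufacturer's instructions. Compounds tested at 50 and 100 μM, with calcitriol as positive control for binding.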

[3] = Inhibition of Hedgehog signaling in mouse C3H10T1/2 cells assessed as downregulation of Gli1 mRNA expression at 5 uM after 24 hrs by RT-PCR analysis relative to 20(S)-hydroxycholesterol and 22(S)-hydroxycholesterol; format: cell-based; conditions: C3H 10T1/2
Method in brief: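 Endogenous Gli1 mRNA measured after 24 h at 5 μM and normalized to ActinB with DMSO vehicle set to 1.0. Cells stimulated with 20(S)-hydroxycholesterol plus 22(S)-hydroxycholesterol (5 μM each) define 100% pathway activity, and the analogue effect is given as % of this level.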

Daoy = assay: Downregulation of Gli1 mRNA expression in human DaOY cells at 2.5 uM relative to DMSO-treated control; format: functional
[4] = Inhibition of Hedgehog signaling in mouse M210B4 cells assessed as downregulation of Gli1 mRNA expression after 24 hrs by RT-PCR analysis; format: cell-based; conditions: M210B4, 24 h
Method in brief: (§2)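 Oxysterol-stimulated cells (20(S)- plus 22(S)-hydroxycholesterol, 5 μM each) were treated with compound across a dose range for 24 h. Gli1 and Ptch mRNA were normalized to ActinB, and IC50 values were derived. VD3 was dosed up to 10 μM.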

[5] = Inhibition of Hedgehog signaling in mouse M210B4 cells assessed as downregulation of Ptch mRNA expression after 24 hrs by RT-PCR analysis; format: cell-based; conditions: M210B4, 24 h; method in brief: as §2
[6] = Inhibition of Hedgehog signaling in mouse ASZ001 cells assessed as downregulation of Gli1 mRNA expression after 48 hrs by RT-PCR analysis; format: cell-based; conditions: ASZ001, 48 h
Method in brief: (§3)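 Gli1 mRNA dose-response after 48 h compound incubation, used to derive IC50 (μM). Each value comes from at least two separate experiments, each performed in triplicate.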

[7] = Inhibition of Hedgehog signaling in human DaOY cells assessed as downregulation of Gli1 mRNA expression after 48 hrs by RT-PCR analysis; format: cell-based; method in brief: as §3
[8] = target: T2, Vitamin D3 receptor (Homo sapiens); assay: Activation of VDR in human DaOY cells assessed as upregulation of Cyp24A1 mRNA expression at 5 uM after 48 hrs by RT-PCR analysis relative to DMSO-treated control; format: cell-based
Method in brief: (§4)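 Cyp24A1 mRNA measured after 48 h exposure to analogue and normalized to ActinB, expressed relative to DMSO vehicle-treated cells (set as 1.0). Single concentrations tested were 2.5, 5 or 10 μM.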

[9] = target: T2, Vitamin D3 receptor (Homo sapiens); assay: Activation of VDR in human HT-29 assessed as upregulation of Cyp24A1 mRNA expression after 6 hrs by Northern blotting analysis
[10] = Inhibition of Hedgehog signaling in mouse C3H10T1/2 cells assessed as downregulation of Ptch mRNA expression after 24 hrs by RT-PCR analysis; format: cell-based; conditions: for inhibition: C3H 10T1/2; for IC50: C3H 10T1/2, 24 h; method in brief: as §2
[11] = target: T1, Vitamin D3 receptor (Mus musculus); assay: Activation of VDR in mouse M210B4 cells assessed as upregulation of Cyp24A1 mRNA expression at 5 uM after 24 hrs by RT-PCR analysis relative to DMSO-treated control; format: cell-based; method in brief: as §1
[12] = target: T1, Vitamin D3 receptor (Mus musculus); assay: Activation of VDR in mouse ASZ001 cells assessed as upregulation of Cyp24A1 mRNA expression at 5 uM after 48 hrs by RT-PCR analysis relative to DMSO-treated control; format: cell-based; method in brief: as §4
[13] = Inhibition of Hedgehog signaling in mouse C3H10T1/2 cells assessed as downregulation of Gli1 mRNA expression after 24 hrs by RT-PCR analysis; format: cell-based; conditions: for inhibition: C3H 10T1/2; for IC50: C3H 10T1/2, 24 h; method in brief: as §2
[14] = target: T1, Vitamin D3 receptor (Mus musculus); assay: Activation of VDR in mouse M210B4 cells assessed as upregulation of Cyp24A1 mRNA expression at 1 uM after 24 hrs by RT-PCR analysis relative to DMSO-treated control; format: cell-based
Method in brief: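 M2-10B4 murine bone marrow stromal cells treated for 24 h at 1 μM; Cyp24A1 mRNA normalized to ActinB and expressed relative to DMSO vehicle, set to 1.0.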

[15] = target: T2, Vitamin D3 receptor (Homo sapiens); assay: Activation of VDR in human DaOY cells assessed as upregulation of Cyp24A1 mRNA expression at 2.5 uM after 48 hrs by RT-PCR analysis relative to DMSO-treated control; format: cell-based
Method in brief: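 Cells exposed to compound for 48 h; Cyp24A1 mRNA expression measured and expressed relative to DMSO vehicle-treated cells, set as 1.0.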

[16] = Inhibition of Hedgehog signaling in mouse ASZ001 cells assessed as downregulation of Gli1 mRNA expression at 10 uM after 48 hrs by RT-PCR analysis relative to control; values are per cent of control
[17] = target: T2, Vitamin D3 receptor (Homo sapiens); assay: Activation of VDR in human DaOY cells assessed as upregulation of Cyp24A1 mRNA expression at 10 uM after 48 hrs by RT-PCR analysis relative to DMSO-treated control; format: cell-based; method in brief: as §4

Row | SMILES | fold change (FC) [1] | Activity [2] [µM] | Gli1 mRNA level (% of OHC control) [3] [%] | IC50 [6] [µM] | IC50 [7] [µM] | fold change (FC) [12] | also measured
1 | COc1cccc(C(=O)O[C@H]2CCC[C@]3(C)[C@@H]([C@H](C)CCCC(C)C)CC[C@@H]23)c1 | 1.3 | > 100 | 104 | – | – | – | –
2 | O=C(CCCCCCC(=O)Nc1ccccc1)NO [VORINOSTAT] | – | – | – | – | – | – | fold change (FC) (Daoy): 1.51
3 | CS(=O)(=O)c1ccc(C(=O)Nc2ccc(Cl)c(-c3ccccn3)c2)c(Cl)c1 [VISMODEGIB] | – | – | – | 0.04 | 0.086 | – | IC50 [4]: 0.2 µM; IC50 [5]: 0.14 µM
4 | CC(C)CCC[C@@H](C)[C@H]1CC[C@H]2[C@@H](OC(=O)c3cccc(O)c3)CCC[C@]12C | 22.2 | > 100 | 1.9 | 5.2 | 3.7 | 1.9 | fold change (FC) [8]: 0.4; IC50 [4]: 1.1 µM; Activity [9]: inactive; IC50 [5]: 1.7 µM; inhibition [10]: Dose-dependent effect; IC50 [10]: 1.1 µM; fold change (FC) [11]: 1.2; inhibition [13]: Dose-dependent effect; IC50 [13]: 0.74 µM
5 | CC(C)CCC[C@@H](C)[C@H]1CC[C@H]2[C@@H](OC(=O)c3cccc(N)c3)CCC[C@]12C | 24.3 | > 100 | 2.4 | 7.1 | 9.2 | 2.5 | fold change (FC) [8]: 0.5; inhibition [10]: Dose-dependent effect; IC50 [10]: 4.5 µM; inhibition [13]: Dose-dependent effect; IC50 [13]: 2.8 µM
6 | CC1=C2C[C@H]3[C@@H](CC=C4C[C@@H](O)CC[C@@]43C)[C@@H]2CC[C@]12O[C@@H]1C[C@H](C)CN[C@H]1[C@H]2C [CYCLOPAMINE] | – | – | – | 0.66 | 0.16 | 0.8 | IC50 [4]: 0.8 µM; IC50 [5]: 0.43 µM; fold change (FC) [14]: 1.5; fold change (FC) [15]: 1
7 | CC(C)CCC[C@@H](C)[C@H]1CC[C@H]2[C@@H](OC(=O)c3cccc(Cl)c3)CCC[C@]12C | 1.2 | > 100 | 107 | – | – | – | –
8 | Cc1ccc(NC(=O)c2ccc(CN3CCN(C)CC3)cc2)cc1Nc1nccc(-c2cccnc2)n1 [IMATINIB] | – | – | – | – | – | – | fold change (FC) (Daoy): 0.98
9 | CC(C)CCC[C@@H](C)[C@H]1CC[C@H]2[C@@H](OC(=O)c3cccc(C(=O)O)c3)CCC[C@]12C | 6.7 | > 100 | 40 | – | – | – | –
10 | O=C(O)c1cccc(O)c1 | 1.6 | > 100 | 92.6 | – | – | – | –
11 | COC[C@H]1OC(=O)c2coc3c2[C@@]1(C)C1=C(C3=O)[C@@H]2CCC(=O)[C@@]2(C)C[C@H]1OC(C)=O [WORTMANNIN] | – | – | – | – | – | – | fold change (FC) (Daoy): 0.92
12 | CC(C)CCC[C@@H](C)[C@H]1CC[C@H]2[C@@H](OC(=O)c3cccc(OCc4ccccc4)c3)CCC[C@]12C | 1 | > 100 | 116 | – | – | – | –
13 | CC(C)CCC[C@@H](C)[C@H]1CC[C@H]2[C@@H](O)CCC[C@]12C | 3.6 | – | 46.4 | > 10 | > 10 | 2.4 | fold change (FC) [8]: 0.8; level, % of control [16]: 65%; IC50 [10]: 2.8 µM; IC50 [13]: 3.1 µM
14 | CNc1cccc(C(=O)O[C@H]2CCC[C@]3(C)[C@@H]([C@H](C)CCCC(C)C)CC[C@@H]23)c1 | 1.6 | > 100 | 97.8 | – | – | – | –
15 | CC(=O)c1cccc(C(=O)O[C@H]2CCC[C@]3(C)[C@@H]([C@H](C)CCCC(C)C)CC[C@@H]23)c1 | 1.6 | > 100 | 77.5 | – | – | – | –
16 | CC(C)CCC[C@@H](C)[C@H]1CC[C@H]2[C@@H](OC(=O)c3ccccc3)CCC[C@]12C | 1.2 | > 100 | 105 | > 10 | > 10 | 1.1 | fold change (FC) [17]: 0.6
